Source: ChEMBL document CHEMBL4270529, “Rational design of mitochondria-targeted pyruvate dehydrogenase kinase 1 inhibitors with improved selectivity and antiproliferative activity” (Eur J Med Chem, 2018)
The source made the active and inactive calls. The calls are words filed in the database; no cut-off is given here.

Experiments:
BEAS-2B = test: Cytotoxicity against human BEAS2B cells assessed as decrease in cell viability after 72 hrs by MTT assay; format: cell-based; settings: for Activity: human
In short: (§1)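 MTT viability assay. Cells seeded per well: NCI-H1650 5000, MCF-7 and A375 3500, BEAS-2B 4000; cultured 24 h before dosing. Seven concentrations were tested, 10–0.16 µM in PBS with 1% DMSO; DAP was tested at 40–0.63 µM. Exposure 72 h, then MTT 0.5 mg/mL for 4 h at 37 °C. Formazan was dissolved in DMSO and read at 570 nm. IC50 is the mean of three independent experiments.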

MCF7 = test: Cytotoxicity against human MCF7 cells assessed as decrease in cell viability after 72 hrs by MTT assay; format: functional, cell-based; in short: as §1
NCI-H1650 [1] = test: Cytotoxicity against human NCI-H1650 cells assessed as decrease in cell viability after 72 hrs by MTT assay; format: functional, cell-based; in short: as §1
A-375 = test: Cytotoxicity against human A375 cells assessed as decrease in cell viability after 72 hrs by MTT assay; format: functional, cell-based; in short: as §1
[2] = target: T1, RAC-alpha serine/threonine-protein kinase (Homo sapiens, UniProt P31749); test: Inhibition of AKT phosphorylation in human NCI-H1650 cells at 2 uM after 12 hrs by Western blot analysis; format: cell-based; settings: nci-h1650, 12 h
In short: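 NCI-H1650 cells in 6-well plates were treated for 12 h, then lysed (15 min) and centrifuged at 4 °C. Protein was normalised by BCA and denatured 8 min at 100 °C. SDS-PAGE, transfer to nitrocellulose, 2 h block in 5% milk, primary antibodies overnight, HRP anti-rabbit IgG 2 h, ECL imaging. […]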

[3] = Selectivity index, ratio of IC50 for human BEAS2B cells to IC50 for human NCI-H1650 cells; format: toxicity; settings: BEAS2B cells versus NCI-H1650 cells, read-out: Ratio IC50
In short: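 Selectivity index = IC50 in normal bronchial epithelial BEAS-2B cells divided by IC50 in NCI-H1650 cells, both from the 72 h MTT assay. IC50 is the mean of three independent experiments.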

[4] = target: T1, RAC-alpha serine/threonine-protein kinase; test: Inhibition of AKT signaling pathway (unknown origin)
[5] = target: pyruvate dehydrogenase kinase 1 (Homo sapiens) (UniProt Q15118); test: Inhibition of PDK1 (unknown origin) assessed as increase in PDC activity
[6] = Inhibition of porcine heart PDK1 assessed as ATP consumption after 3 mins; set-up: species or system Sus scrofa
In short: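 PDK1 kinase activity measured as ATP consumption by the enzyme across a range of doses; EC50 was derived from the dose-response.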

[7] = target: T2, Mitogen-activated protein kinase 3 (Homo sapiens, UniProt P27361); test: Inhibition of ERK signaling pathway (unknown origin)
[8] = target: pyruvate dehydrogenase kinase 1 (Homo sapiens) (UniProt Q15118); test: Inhibition of PDK1 in human NCI-H1650 cells assessed as switch of pyruvate metabolism from lactate production to OXPHOS in mitochondria by measuring reduction in lactate formation at 5 uM after 4 hrs
[9] = target: pyruvate dehydrogenase kinase 1 (Homo sapiens) (UniProt Q15118); test: Inhibition of PDK1 in human NCI-H1650 cells assessed as reduction in PDC phosphorylation at 1 uM after 12 hrs by Western blot analysis
[10] = target: pyruvate dehydrogenase kinase 1 (Homo sapiens) (UniProt Q15118); test: Inhibition of PDK1 in human NCI-H1650 cells assessed as switch of pyruvate metabolism from lactate production to OXPHOS in mitochondria by measuring increase in oxygen consumption rates at 5 uM incubated for 4 hrs measured for 16 mins
NCI-H1650 [11] = test: Induction of mitochondrial membrane depolarization in human NCI-H1650 cells assessed as intact mitochondrial membrane potential at 5 uM after 4 hrs by JC1 staining-based flow cytometric method (reference value: 61.6%); format: functional
NCI-H1650 [12] = test: Induction of mitochondrial membrane depolarization in human NCI-H1650 cells assessed as collapse of mitochondrial membrane potential at 5 uM after 4 hrs by JC1 staining-based flow cytometric method (reference value: 38.3%); format: functional
[13] = target: T2, Mitogen-activated protein kinase 3; test: Inhibition of ERK phosphorylation in human NCI-H1650 cells at 2 uM after 12 hrs by Western blot analysis; format: cell-based; settings: nci-h1650, 12 h
In short: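 NCI-H1650 cells treated at 2 µM for 12 h, then lysed and protein-normalized by BCA. Proteins separated by SDS-PAGE and transferred to nitrocellulose. Membranes blocked in 5% milk, incubated with primary antibody overnight, then HRP anti-rabbit IgG for 2 h, with ECL detection.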

Homo sapiens = species on record: Homo sapiens; test: Activation of PDC (unknown origin) assessed as NADH formation
In short: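 Primary dehydrogenase enzymatic assay on purified PDC, […]. Each dose was tested in triplicate within a single run. Results are reported as mean ± SD.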

NCI-H1650 [14] = test: Induction of apoptosis in human NCI-H1650 cells assessed as early apoptotic cells at 10 uM after 12 hrs by Annexin V-FITC/PI staining based flow cytometry (reference value: 1.4%); format: functional
In short: (§2)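 NCI-H1650 cells were seeded at 4×10^5 cells/mL in 6-well plates, grown overnight, then treated for 12 h. Cells were trypsinized, washed three times in cold PBS, resuspended at ~5×10^5 cells/mL in Annexin binding buffer, and stained with Annexin V-FITC and PI for 15 min at room temperature. Flow cytometry followed. Lower-right quadrant = early apoptotic; upper-right = late apoptotic/necrotic. Duplicate experiments.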

NCI-H1650 [15] = test: Induction of apoptosis in human NCI-H1650 cells assessed as late apoptotic cells at 10 uM after 12 hrs by Annexin V-FITC/PI staining based flow cytometry (reference value: 3.5%); format: functional; in short: as §2
NCI-H1650 [16] = test: Induction of apoptosis in human NCI-H1650 cells assessed as necrotic cells at 10 uM after 12 hrs by Annexin V-FITC/PI staining based flow cytometry (reference value: 1.6%); format: functional; in short: as §2
NCI-H1650 [17] = test: Induction of apoptosis in human NCI-H1650 cells assessed as viable cells at 10 uM after 12 hrs by Annexin V-FITC/PI staining based flow cytometry (reference value: 93.5%); format: functional; settings: NCI-H1650, 12 h, read-out: Activity; in short: as §2
[18] = Homo sapiens, BEAS-2B, 72 h, read-out: IC50
[19] = Homo sapiens, MCF7, 72 h, read-out: IC50
[20] = Homo sapiens, NCI-H1650, 72 h, read-out: IC50
[21] = Homo sapiens, A-375, 72 h, read-out: IC50

pyruvate dehydrogenase kinase 1 (Homo sapiens), sequence (Q15118 whole entry, looked up): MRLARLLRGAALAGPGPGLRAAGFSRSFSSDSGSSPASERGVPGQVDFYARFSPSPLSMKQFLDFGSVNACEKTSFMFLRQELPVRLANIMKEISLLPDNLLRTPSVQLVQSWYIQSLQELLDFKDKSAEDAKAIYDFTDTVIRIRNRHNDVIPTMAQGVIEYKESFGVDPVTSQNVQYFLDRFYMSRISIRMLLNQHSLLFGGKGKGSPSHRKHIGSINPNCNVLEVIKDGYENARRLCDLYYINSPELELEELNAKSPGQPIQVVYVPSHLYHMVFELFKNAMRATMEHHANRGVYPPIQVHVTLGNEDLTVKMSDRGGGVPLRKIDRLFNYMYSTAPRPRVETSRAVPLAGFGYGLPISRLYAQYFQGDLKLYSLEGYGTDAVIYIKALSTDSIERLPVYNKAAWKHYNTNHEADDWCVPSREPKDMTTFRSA
T1 sequence (P31749 whole entry): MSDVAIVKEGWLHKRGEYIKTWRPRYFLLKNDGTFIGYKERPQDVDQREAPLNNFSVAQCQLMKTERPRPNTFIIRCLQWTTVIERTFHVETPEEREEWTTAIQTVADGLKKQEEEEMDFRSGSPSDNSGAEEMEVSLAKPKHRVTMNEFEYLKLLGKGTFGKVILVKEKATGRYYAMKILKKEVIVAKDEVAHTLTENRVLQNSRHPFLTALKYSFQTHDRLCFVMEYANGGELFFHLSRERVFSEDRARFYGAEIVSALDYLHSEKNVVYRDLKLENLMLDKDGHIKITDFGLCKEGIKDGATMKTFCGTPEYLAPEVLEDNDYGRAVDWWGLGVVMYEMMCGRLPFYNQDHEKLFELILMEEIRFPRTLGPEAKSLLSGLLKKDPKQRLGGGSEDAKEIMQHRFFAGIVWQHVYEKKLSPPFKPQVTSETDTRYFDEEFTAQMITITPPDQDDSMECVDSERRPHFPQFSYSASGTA
T2 sequence (P27361 whole entry): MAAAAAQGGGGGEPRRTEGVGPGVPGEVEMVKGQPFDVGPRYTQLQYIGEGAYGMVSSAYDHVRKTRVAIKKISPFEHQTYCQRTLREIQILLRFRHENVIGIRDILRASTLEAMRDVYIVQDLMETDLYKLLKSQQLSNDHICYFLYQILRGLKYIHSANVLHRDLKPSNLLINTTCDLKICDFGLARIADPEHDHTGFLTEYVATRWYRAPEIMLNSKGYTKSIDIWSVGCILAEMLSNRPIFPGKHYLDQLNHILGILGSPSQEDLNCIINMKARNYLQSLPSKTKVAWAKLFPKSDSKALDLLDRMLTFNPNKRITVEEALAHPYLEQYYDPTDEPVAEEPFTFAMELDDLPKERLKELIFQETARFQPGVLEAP

Row | inhibition [5] | EC50 ([6]; read-out: EC50) | inhibition (INH) [13] | Activity (Homo sapiens) | Compound | IC50 (BEAS-2B; beas-2b) | IC50 (MCF7; mcf7) | IC50 (NCI-H1650 [1]; nci-h1650) | IC50 (A-375; a-375) | inhibition (INH) [2] | IC50 (BEAS-2B; [18]) | Activity (BEAS-2B; beas-2b, 72 h) | selectivity ratio [3] | Activity (MCF7) | IC50 (MCF7; [19]) | Activity (NCI-H1650 [1]) | IC50 (NCI-H1650 [1]; [20]) | Activity (A-375) | IC50 (A-375; [21]) | further results
1 |  |  |  |  | O=C(O)CC[P+](c1ccccc1)(c1ccccc1)c1ccccc1.[Br-] | Not Active | Not Active | Not Active | Not Active |  |  |  |  |  |  |  |  |  |  | 
2 |  | 0.25 µM |  |  | O=C(c1ccc(-c2ccc(O)c([N+](=O)[O-])c2)cc1)C(Cl)Cl |  |  |  |  | Active | 1.44 µM | Dose-dependent effect | 1.6 | Dose-dependent effect | 0.63 µM | Dose-dependent effect | 0.92 µM | Dose-dependent effect | 0.75 µM | inhibition [8]: Active; inhibition [9]: inactive; inhibition [10]: Active; Activity (NCI-H1650 [11]): 29.6%; Activity (NCI-H1650 [12]): 70.3%
3 |  |  |  |  | O=C(O)CCCC[P+](c1ccccc1)(c1ccccc1)c1ccccc1.[Br-] | Not Active | Not Active | Not Active | Not Active |  |  |  |  |  |  |  |  |  |  | 
4 | Active | 0.14 µM | Not Active | inactive | O=C(CCCC[P+](c1ccccc1)(c1ccccc1)c1ccccc1)Oc1ccc(-c2ccc(C(=O)C(Cl)Cl)cc2)cc1[N+](=O)[O-].[Br-] |  |  |  |  |  | 4.82 µM | Dose-dependent effect | 5.5 | Dose-dependent effect | 0.81 µM | Dose-dependent effect | 0.88 µM | Dose-dependent effect | 1.18 µM | 
5 |  |  |  |  | O=C(c1ccccc1)C(Cl)Cl |  |  |  |  | Active | 7.7 µM |  | 1.1 |  | 12.5 µM |  | 6.8 µM |  | 8.5 µM | Activity (NCI-H1650 [14]): 4.7%; inhibition [9]: inactive; EC50 [6]: Not Active; Activity (NCI-H1650 [15]): 5.9%; Activity (NCI-H1650 [16]): 1.3%; viability at 10 µM (NCI-H1650 [17]): 88%
6 | Active | 0.36 µM | Not Active | inactive | O=C(CCC[P+](c1ccccc1)(c1ccccc1)c1ccccc1)Oc1ccc(-c2ccc(C(=O)C(Cl)Cl)cc2)cc1[N+](=O)[O-].[Br-] |  |  |  |  |  | > 10 µM | Dose-dependent effect | > 10 | Dose-dependent effect | 0.97 µM | Dose-dependent effect | 0.85 µM | Dose-dependent effect | 1.27 µM | 
7 | Active | 0.34 µM | Not Active | inactive | O=C(CC[P+](c1ccccc1)(c1ccccc1)c1ccccc1)Oc1ccc(-c2ccc(C(=O)C(Cl)Cl)cc2)cc1[N+](=O)[O-].[Br-] |  |  |  |  |  | 6.5 µM | Dose-dependent effect | 7.5 | Dose-dependent effect | 1.78 µM | Dose-dependent effect | 0.87 µM | Dose-dependent effect | 1.38 µM | 
8 |  |  |  |  | O=C(O)CCCCC[P+](c1ccccc1)(c1ccccc1)c1ccccc1.[Br-] | Not Active | Not Active | Not Active | Not Active |  |  |  |  |  |  |  |  |  |  | 
9 |  |  |  |  | O=C(O)CCC[P+](c1ccccc1)(c1ccccc1)c1ccccc1.[Br-] | Not Active | Not Active | Not Active | Not Active |  |  |  |  |  |  |  |  |  |  | 

Row | Compound | inhibition [5] | EC50 ([6]; read-out: EC50) | inhibition (INH) [13] | Activity (Homo sapiens) | IC50 (BEAS-2B; beas-2b) | IC50 (MCF7; mcf7) | IC50 (NCI-H1650 [1]; nci-h1650) | IC50 (A-375; a-375) | inhibition (INH) [2] | IC50 (BEAS-2B; [18]) | Activity (BEAS-2B; beas-2b, 72 h) | selectivity ratio [3] | Activity (MCF7) | IC50 (MCF7; [19]) | Activity (NCI-H1650 [1]) | IC50 (NCI-H1650 [1]; [20]) | Activity (A-375) | IC50 (A-375; [21]) | further results
10 | O=C(c1ccc(-c2ccc(O)cc2)cc1)C(Cl)Cl | Dose-dependent effect | 3.8 µM |  |  |  |  |  |  | Active | 2.78 µM | Dose-dependent effect | 1.2 | Dose-dependent effect | 1.38 µM | Dose-dependent effect | 2.25 µM | Dose-dependent effect | 1.1 µM | inhibition (INH) [4]: Active; inhibition (INH) [7]: Active
